# Reference: ChEMBL document CHEMBL4811244, “Design and synthesis of 1H-pyrazolo[3,4-b]pyridines targeting mitogen-activated protein kinase kinase 4 (MKK4) - A promising target for liver regeneration” (Eur J Med Chem, 2021)
# pIC50, pKd: −log10 of the molar value.
# Key:
# [1] = biological target: T1, Mitogen-activated protein kinase kinase kinase kinase 5 (Homo sapiens, UniProt Q9Y4K4); assay: Binding affinity to wild-type human partial length MAP4K5 (M1 to P297 residues) expressed in bacterial expression system assessed as residual binding level at 100 nM by Kinomescan method relative to control
# Target sequence in this assay (Q9Y4K4 whole entry, looked up, the tested form may be a part): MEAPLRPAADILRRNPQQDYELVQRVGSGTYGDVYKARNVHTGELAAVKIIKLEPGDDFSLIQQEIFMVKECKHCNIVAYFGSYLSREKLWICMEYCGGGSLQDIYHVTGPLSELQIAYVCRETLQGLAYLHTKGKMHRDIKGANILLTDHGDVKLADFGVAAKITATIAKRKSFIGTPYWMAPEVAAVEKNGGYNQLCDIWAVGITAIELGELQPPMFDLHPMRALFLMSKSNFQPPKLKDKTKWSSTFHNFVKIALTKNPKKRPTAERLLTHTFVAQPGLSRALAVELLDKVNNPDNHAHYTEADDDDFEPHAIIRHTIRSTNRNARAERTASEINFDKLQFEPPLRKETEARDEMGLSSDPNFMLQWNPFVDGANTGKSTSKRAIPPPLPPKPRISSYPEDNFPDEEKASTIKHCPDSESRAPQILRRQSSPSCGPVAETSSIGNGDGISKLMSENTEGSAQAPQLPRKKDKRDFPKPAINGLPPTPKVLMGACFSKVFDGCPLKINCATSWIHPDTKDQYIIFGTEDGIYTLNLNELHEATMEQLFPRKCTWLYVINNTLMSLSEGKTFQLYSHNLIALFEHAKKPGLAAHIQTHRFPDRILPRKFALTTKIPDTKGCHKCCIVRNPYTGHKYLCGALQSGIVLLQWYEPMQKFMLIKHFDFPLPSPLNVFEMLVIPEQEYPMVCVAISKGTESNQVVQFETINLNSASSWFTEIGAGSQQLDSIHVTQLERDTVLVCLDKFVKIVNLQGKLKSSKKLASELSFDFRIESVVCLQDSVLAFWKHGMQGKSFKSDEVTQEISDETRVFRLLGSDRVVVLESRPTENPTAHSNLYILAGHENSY
# [2] = biological target: T2, Dual specificity mitogen-activated protein kinase kinase 7 (Homo sapiens) (UniProt O14733); assay: Binding affinity to wild-type human full length MKK7 (M1 to R419 residues) expressed in mammalian expression system assessed as residual binding level at 100 nM by Kinomescan method relative to control
# T2 sequence (whole entry): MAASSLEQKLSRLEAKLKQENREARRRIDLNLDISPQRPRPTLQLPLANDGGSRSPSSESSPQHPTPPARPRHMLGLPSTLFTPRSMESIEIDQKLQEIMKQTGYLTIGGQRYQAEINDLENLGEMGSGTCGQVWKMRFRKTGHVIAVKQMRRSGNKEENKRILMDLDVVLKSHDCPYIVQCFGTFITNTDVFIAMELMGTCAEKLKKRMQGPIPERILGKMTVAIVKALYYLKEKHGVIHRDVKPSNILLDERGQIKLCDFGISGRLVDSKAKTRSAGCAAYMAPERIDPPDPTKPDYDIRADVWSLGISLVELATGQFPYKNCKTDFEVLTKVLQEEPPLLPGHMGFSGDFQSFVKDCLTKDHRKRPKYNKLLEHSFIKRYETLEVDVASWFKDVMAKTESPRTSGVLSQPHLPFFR
# [3] = biological target: T3, Mitogen-activated protein kinase kinase kinase 20 (Homo sapiens, UniProt Q9NYL2); assay: Binding affinity to wild-type human partial length ZAK (M1 to L331 residues) expressed in bacterial expression system assessed as residual binding level at 100 nM by Kinomescan method relative to control
# Target sequence in this assay (Q9NYL2 2-800 limits assumed): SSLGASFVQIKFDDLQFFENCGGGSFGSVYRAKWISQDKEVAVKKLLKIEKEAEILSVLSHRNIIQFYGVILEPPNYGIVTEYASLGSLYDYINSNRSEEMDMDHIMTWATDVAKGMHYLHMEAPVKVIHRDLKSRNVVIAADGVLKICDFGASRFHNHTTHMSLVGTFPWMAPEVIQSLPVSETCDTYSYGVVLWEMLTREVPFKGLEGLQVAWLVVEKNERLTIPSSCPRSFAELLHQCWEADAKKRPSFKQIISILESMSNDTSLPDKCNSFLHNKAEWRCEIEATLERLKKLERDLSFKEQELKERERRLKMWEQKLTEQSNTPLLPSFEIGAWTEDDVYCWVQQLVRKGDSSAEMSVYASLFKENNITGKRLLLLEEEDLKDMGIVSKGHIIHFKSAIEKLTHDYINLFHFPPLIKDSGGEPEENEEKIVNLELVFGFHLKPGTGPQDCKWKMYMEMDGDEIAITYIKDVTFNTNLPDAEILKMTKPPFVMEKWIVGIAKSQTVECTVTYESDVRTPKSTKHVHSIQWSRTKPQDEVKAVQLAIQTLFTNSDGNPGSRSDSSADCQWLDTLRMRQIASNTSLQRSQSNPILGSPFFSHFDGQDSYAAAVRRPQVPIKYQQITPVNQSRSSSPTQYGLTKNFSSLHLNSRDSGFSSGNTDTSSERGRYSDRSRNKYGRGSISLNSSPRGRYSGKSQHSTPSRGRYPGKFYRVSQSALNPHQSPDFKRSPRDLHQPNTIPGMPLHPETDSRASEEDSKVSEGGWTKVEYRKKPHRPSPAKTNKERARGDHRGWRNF
# [4] = biological target: T4, Dual specificity mitogen-activated protein kinase kinase 4 (Homo sapiens, UniProt P45985); assay: Inhibition of MKK4 (unknown origin) by PanQinase assay
# T4 sequence (P45985 whole entry): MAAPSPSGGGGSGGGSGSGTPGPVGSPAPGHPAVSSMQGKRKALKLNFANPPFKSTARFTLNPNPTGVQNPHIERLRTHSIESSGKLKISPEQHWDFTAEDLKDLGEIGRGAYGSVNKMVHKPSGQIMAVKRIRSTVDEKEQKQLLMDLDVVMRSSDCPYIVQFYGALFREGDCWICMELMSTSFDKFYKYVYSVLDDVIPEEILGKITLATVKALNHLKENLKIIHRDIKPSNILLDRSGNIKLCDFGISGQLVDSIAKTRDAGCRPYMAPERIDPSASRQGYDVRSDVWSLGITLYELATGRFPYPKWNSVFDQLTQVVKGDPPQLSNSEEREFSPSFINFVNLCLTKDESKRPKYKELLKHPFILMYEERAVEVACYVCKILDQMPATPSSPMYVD
# [5] = biological target: Serine/threonine-protein kinase B-raf (Homo sapiens, UniProt P15056); assay: Binding affinity to wild-type human partial length BRAF (S429 to E741 residues) expressed in mammalian expression system by Kinomescan method
# Sequence of Serine/threonine-protein kinase B-raf (P15056 whole entry, the tested form may be a part): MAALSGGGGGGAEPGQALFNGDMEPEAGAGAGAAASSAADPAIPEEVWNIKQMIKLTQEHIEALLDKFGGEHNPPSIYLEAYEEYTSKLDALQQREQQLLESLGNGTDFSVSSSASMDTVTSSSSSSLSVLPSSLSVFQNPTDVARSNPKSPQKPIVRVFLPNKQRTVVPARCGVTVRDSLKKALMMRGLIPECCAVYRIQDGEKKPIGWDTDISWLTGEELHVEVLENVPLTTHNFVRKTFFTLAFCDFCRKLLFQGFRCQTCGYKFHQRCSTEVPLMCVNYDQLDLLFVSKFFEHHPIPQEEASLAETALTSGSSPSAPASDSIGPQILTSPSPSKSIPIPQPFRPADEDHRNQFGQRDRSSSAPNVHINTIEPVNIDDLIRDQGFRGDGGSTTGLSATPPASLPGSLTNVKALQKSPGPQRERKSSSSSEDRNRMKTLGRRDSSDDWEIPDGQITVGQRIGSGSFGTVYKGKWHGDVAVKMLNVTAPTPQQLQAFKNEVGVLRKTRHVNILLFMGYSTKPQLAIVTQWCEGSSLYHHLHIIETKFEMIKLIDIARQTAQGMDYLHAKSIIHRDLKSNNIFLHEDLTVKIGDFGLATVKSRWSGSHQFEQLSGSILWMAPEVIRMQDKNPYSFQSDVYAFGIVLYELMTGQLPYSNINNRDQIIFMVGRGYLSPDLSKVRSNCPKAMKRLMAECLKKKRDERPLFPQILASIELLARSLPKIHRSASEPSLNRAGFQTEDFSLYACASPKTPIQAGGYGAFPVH
# [6] = biological target: Mitogen-activated protein kinase 8 (Homo sapiens, UniProt P45983); assay: Binding affinity to wild-type human full length JNK1 (M1 to Q384 residues) expressed in mammalian expression system by Kinomescan method
# Sequence of Mitogen-activated protein kinase 8 (P45983 whole entry, the tested form may be a part): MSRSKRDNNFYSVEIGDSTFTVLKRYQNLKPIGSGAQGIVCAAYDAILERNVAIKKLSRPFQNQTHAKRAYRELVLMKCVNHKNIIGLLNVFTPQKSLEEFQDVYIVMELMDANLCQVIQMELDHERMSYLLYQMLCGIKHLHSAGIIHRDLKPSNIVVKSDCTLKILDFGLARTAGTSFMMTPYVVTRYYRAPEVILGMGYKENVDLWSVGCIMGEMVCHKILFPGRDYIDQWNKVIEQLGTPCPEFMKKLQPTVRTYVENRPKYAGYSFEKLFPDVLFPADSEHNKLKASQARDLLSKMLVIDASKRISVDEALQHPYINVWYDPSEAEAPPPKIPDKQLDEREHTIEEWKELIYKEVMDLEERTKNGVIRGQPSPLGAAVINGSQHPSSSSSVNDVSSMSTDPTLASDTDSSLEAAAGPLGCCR
# [7] = biological target: T1, Mitogen-activated protein kinase kinase kinase kinase 5; assay: Binding affinity to wild-type human partial length MAP4K5 (M1 to P297 residues) expressed in bacterial expression system by Kinomescan method
# Summary of the method: (§1)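 Dissociation constants (Kd, nM) were determined by KINOMEscan competition-binding assay, in duplicate.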
# Target sequence in this assay (Q9Y4K4 whole entry, the tested form may be a part): as the sequence (Q9Y4K4 whole entry, looked up, the tested form may be a part) above
# [8] = biological target: T5, Dual specificity mitogen-activated protein kinase kinase 7 (Homo sapiens, UniProt O14733); assay: Binding affinity to wild-type human full length MKK7 (M1 to R419 residues) expressed in mammalian expression system by Kinomescan method; summary of the method: as §1
# T5 sequence (O14733 whole entry): T2 sequence (whole entry)
# [9] = biological target: T3, Mitogen-activated protein kinase kinase kinase 20; assay: Binding affinity to wild-type human partial length ZAK (M1 to L331 residues) expressed in bacterial expression system by Kinomescan method; summary of the method: as §1
# Target sequence in this assay (Q9NYL2 whole entry, the tested form may be a part): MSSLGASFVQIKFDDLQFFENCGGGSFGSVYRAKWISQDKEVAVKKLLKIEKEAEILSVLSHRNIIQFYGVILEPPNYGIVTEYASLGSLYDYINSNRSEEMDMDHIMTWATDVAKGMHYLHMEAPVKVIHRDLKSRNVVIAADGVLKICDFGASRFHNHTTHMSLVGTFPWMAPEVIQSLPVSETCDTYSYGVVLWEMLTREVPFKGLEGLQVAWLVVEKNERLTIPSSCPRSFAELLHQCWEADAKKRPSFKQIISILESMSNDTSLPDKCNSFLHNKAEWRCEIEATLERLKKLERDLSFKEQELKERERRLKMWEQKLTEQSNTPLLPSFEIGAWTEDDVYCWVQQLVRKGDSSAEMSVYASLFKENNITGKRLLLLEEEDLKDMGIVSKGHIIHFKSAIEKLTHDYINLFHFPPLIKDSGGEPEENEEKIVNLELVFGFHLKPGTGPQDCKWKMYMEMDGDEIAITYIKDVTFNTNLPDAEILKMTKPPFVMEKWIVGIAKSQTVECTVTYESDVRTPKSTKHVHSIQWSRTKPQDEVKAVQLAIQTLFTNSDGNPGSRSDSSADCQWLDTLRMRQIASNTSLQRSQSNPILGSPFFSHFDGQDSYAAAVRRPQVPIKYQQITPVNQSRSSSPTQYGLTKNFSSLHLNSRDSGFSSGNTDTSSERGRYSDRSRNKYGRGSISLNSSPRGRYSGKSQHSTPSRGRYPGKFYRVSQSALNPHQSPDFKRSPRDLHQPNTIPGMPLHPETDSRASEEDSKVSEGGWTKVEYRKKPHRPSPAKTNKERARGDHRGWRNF
Compound,Activity [1] [%],Activity [2] [%],Activity [3] [%],pIC50 [4],pKd [5],pKd [6],pKd [7],pKd [8],pKd [9]
CCCS(=O)(=O)Nc1ccc(F)c(C(=O)c2n[nH]c3ncc(-c4ccc(S(N)(=O)=O)cc4)cc23)c1F,100,98,91,7.05,–,–,–,–,–
Nc1ccc(-c2cnc3[nH]nc(C(=O)c4c(F)ccc(NS(=O)(=O)Cc5ccccc5)c4F)c3c2)cc1,1.4,100,1.8,–,6.21,6.85,8.24,5.30,8.02
CCCS(=O)(=O)Nc1ccc(F)c(C(=O)c2n[nH]c3ncc(-c4cc(Cl)cc(Cl)c4)cc23)c1F,99,100,66,–,–,–,–,–,–
CCCS(=O)(=O)Nc1ccc(F)c(C(=O)c2n[nH]c3ncc(-c4ccc(NS(C)(=O)=O)cc4)cc23)c1F,1.1,100,4.3,–,–,–,–,–,–
CCCS(=O)(=O)Nc1ccc(F)c(C(=O)c2n[nH]c3ncc(-c4cccc(O)c4)cc23)c1F,8,100,0.95,–,–,–,–,–,–
CCCS(=O)(=O)Nc1ccc(F)c(C(=O)c2n[nH]c3ncc(-c4ccc(O)cc4)cc23)c1F,9.4,87,0,–,–,–,–,–,–
CCCS(=O)(=O)Nc1ccc(F)c(C(=O)c2n[nH]c3ncc(-c4ccc(S(=O)(=O)NC(C)=O)cc4)cc23)c1F,67,71,38,7.54,–,–,–,–,–
